18 molecules from ChEMBL document CHEMBL1143154, “Discovery of potent LPA2 (EDG4) antagonists as potential anticancer agents” (Bioorg Med Chem Lett, 2008) can be followed below.

In assay [1] the target is T1, Lysophosphatidic acid receptor 2 (Homo sapiens, UniProt Q9HBW0). Briefly: Antagonist activity at LPA2 expressed in RH7777 cells with Gi4-protein and aequorin by calcium mobilization assay. In kind it is functional, cell-based. A digest of the protocol:
(§1)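 Rat hepatoma RH7777 cells transiently transfected with aequorin, chimeric Gi4-protein and the LPA receptor subtype (LPA1, LPA2 or LPA3). Inhibition of LPA-induced receptor activation read as Ca2+ flux by flash luminescence in 384-well format; IC50 in μM, n = 2.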
In general terms: Calcium assays in cells follow changes in intracellular calcium, usually with a dye or a luminescent sensor.

Assay [2] deals with T2, Lysophosphatidic acid receptor 3 (Homo sapiens, UniProt Q9UBY5).
T2 sequence (Q9UBY5 whole entry): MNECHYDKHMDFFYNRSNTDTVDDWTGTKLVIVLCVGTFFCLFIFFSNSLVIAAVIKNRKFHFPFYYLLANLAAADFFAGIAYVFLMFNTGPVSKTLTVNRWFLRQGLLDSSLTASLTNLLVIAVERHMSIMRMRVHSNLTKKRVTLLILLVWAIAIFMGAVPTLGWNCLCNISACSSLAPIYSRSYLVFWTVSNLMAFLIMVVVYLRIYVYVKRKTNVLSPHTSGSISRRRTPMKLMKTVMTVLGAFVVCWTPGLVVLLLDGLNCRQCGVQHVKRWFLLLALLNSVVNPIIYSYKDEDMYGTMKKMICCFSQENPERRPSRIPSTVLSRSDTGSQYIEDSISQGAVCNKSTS
Kind of assay: Antagonist activity at LPA3 expressed in RH7777 cells with Gi4-protein and aequorin by calcium mobilization assay. The assay is classed as functional, cell-based. The method, boiled down:
as §1

For assay [3], the target named is Lysophosphatidic acid receptor 1 (Homo sapiens, UniProt Q92633). Kind of assay: Antagonist activity at LPA1 expressed in RH7777 cells with Gi4-protein and aequorin by calcium mobilization assay. In kind it is functional, cell-based. A digest of the protocol:
as §1

In assay [4] the target is T1, Lysophosphatidic acid receptor 2. Kind of assay: Antagonist activity at LPA2 assessed as inhibition of LPA-induced Ca2+ flux. In kind it is functional. A digest of the protocol: as §1
The test system of assay [5] is HCT-116. Kind of assay: Inhibition of LPA-induced proliferation of human HCT116 cells after 24 hrs. In kind it is functional, cell-based. A digest of the protocol: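 HCT-116 cells at 5000 cells/well in serum-free DMEM with 0.11% BSA. Test compound added at various concentrations, then LPA at a final 3 μM (HGF at a final 30 ng/ml as comparison stimulus). After 24 h incubation, viable cells measured by CellTiter-Glo luminescence.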

For assay [6], the target named is T1, Lysophosphatidic acid receptor 2. Briefly: Inhibition of LPA2-mediated Erk activation in human HCT116 assessed as inhibition of LPA-induced erk phosphorylation. The method, boiled down: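 HCT-116 cells at 90% confluence serum-starved 2 h, preincubated with compound at various concentrations 1 h at 37 °C, then stimulated with LPA 3 μM (HGF 30 ng/ml as counter-stimulus) for 12 min at 37 °C. Cells fixed, permeabilized, blocked 2 h; in-cell Western detection of p-Erk and total Erk simultaneously, p-Erk normalized to total Erk per well.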

T1 sequence (Q9HBW0 whole entry): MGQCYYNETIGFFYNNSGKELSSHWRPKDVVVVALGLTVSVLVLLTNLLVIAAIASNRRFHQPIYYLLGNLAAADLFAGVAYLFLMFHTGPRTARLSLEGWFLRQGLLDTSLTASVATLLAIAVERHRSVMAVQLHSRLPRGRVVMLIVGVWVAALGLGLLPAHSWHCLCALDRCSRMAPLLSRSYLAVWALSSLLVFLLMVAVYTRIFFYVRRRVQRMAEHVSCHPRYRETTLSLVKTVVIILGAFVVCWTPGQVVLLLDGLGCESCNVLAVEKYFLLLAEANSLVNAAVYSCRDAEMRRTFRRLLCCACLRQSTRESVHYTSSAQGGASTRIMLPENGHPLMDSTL
Lysophosphatidic acid receptor 1, sequence (Q92633 whole entry): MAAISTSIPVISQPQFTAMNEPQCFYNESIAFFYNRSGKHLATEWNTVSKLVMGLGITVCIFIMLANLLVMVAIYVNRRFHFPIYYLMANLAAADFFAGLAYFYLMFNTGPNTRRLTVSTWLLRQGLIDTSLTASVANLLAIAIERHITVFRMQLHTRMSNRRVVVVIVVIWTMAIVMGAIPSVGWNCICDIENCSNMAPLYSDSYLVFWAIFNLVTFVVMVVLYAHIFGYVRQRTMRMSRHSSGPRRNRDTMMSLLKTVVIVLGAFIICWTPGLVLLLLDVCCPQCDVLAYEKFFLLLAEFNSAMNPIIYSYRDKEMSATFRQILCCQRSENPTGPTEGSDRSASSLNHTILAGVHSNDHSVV

As to `Cc1ccccc1S(=O)(=O)N1CCN(C[C@H](C)Nc2ncnc3c(C)csc23)CC1`, the concentration for half-maximal inhibition (IC50) (commonly the concentration that gives 50% inhibition) in assay [1] worked out at 730 nM. Still for that read-out and setting: to `Cc1cccc(S(=O)(=O)N2CCN(C[C@H](C)Nc3ncnc4c(C)csc34)CC2)c1` belongs 310 nM; to `CCCCS(=O)(=O)N1CCN(C[C@H](C)Nc2ncnc3c(C)csc23)CC1`, 6610 nM; to `COc1ccccc1N1CCN(CCNc2nc(C(F)(F)F)nc3ccccc23)CC1`, > 30000 nM. Turning to `COc1cc(OC)cc(C(=O)N(CCCc2ccccc2)Cc2ccc(Oc3ccccc3C(=O)O)cc2)c1`, the IC50 in assay [1] is > 50000 nM; in assay [2], 40 nM; in assay [3], > 50000 nM. Consider `CC(CN1CCN(c2ccc(F)cc2)CC1)Nc1nc(C2CC2)nc2ccccc12` (stereo not drawn), for which the IC50 in assay [4] came to 1700 nM.

Take `CC[C@@H](CN1CCN(c2ccccc2OC)CC1)Nc1nc(C(F)(F)F)nc2ccccc12`: in assay [1], the 50% inhibitory concentration (IC50) is > 30000 nM. On the same count and under the same terms, to `COc1ccccc1N1CCN(C[C@H](C)Nc2nc(C3CC3)nc3ccccc23)CC1` belongs 3200 nM; to `COc1ccccc1N1CCN(C[C@@H](C)Nc2nc(C(F)(F)F)nc3ccccc23)CC1`, > 30000 nM; to `Cc1csc2c(N[C@@H](C)CN3CCN(S(=O)(=O)Cc4ccccc4)CC3)ncnc12`, 1860 nM. Still for that read-out and setting: for `COc1ccccc1N1CCN(CC(C)(C)Nc2nc(C(F)(F)F)nc3ccccc23)CC1` the value was > 30000 nM. In the case of `Cc1csc2c(N[C@@H](C)CN3CCN(S(=O)(=O)c4ccc(Cl)c(Cl)c4)CC3)ncnc12`, the Activity entry in assay [5] and in assay [6] was “Dose-dependent effect” each time. Further, the IC50 in assay [1] is 17 nM; in assay [2], > 50000 nM; in assay [3] it was > 50000 nM.

For the molecule `Cc1noc(-c2ccccc2)c1NC(=O)OC(C)c1ccccc1` (stereo not drawn), the values for the half-inhibitory concentration (IC50) in assay [1], in assay [2] and in assay [3] were > 50000 nM, 12000 nM and 50 nM, respectively. For `Cc1ccccc1N1CCN(C[C@H](C)Nc2nc(C(F)(F)F)nc3ccccc23)CC1`, the IC50 in assay [1] was found to be 730 nM. Same read-out and setting: for `COc1ccccc1N1CCN(C[C@H](C)Nc2nc(C(F)(F)F)nc3ccccc23)CC1` the value was 1300 nM.

Turning to `Cc1ccccc1N1CCN(C[C@H](C)Nc2ncnc3c(C)csc23)CC1`, the IC50 in assay [1] was 260 nM; in assay [2], > 50000 nM; in assay [3] it was > 50000 nM. Turning to `Cc1csc2c(N[C@@H](C)CN3CCN(S(=O)(=O)c4cccc(Cl)c4)CC3)ncnc12`, in assay [1], the IC50 stood at 35 nM. Same read-out and setting: for `Cc1ccc(S(=O)(=O)N2CCN(C[C@H](C)Nc3ncnc4c(C)csc34)CC2)cc1` the value was 170 nM.
